ChEMBL document CHEMBL3808312, “Bioactive Constituents of Glycyrrhiza uralensis (Licorice): Discovery of the Effective Components of a Traditional Herbal Medicine” (J Nat Prod, 2016)
Active and inactive are the calls of the source. No cut-off for these calls is given here.

What was measured:
[1] = tested on: HepG2; assay: Cytotoxicity against human HepG2 cells assessed as reduction in cell viability after 24 hrs by MTS assay; assay type: functional, cell-based; details: HepG2, 24 h
Summary of the method: (§1)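 Cells seeded at 5 × 10^3/well and cultured overnight, then exposed to compounds for 24 h. Viability read by MTS. Media: SW480 in RPMI1640, A549 in DMEM, MCF7 in MEM. […] Irinotecan positive control.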

[2] = tested on: SW480; assay: Cytotoxicity against human SW480 cells assessed as reduction in cell viability after 24 hrs by MTS assay; assay type: functional, cell-based; details: SW480, 24 h; summary of the method: as §1
[3] = tested on: A549; assay: Cytotoxicity against human A549 cells assessed as reduction in cell viability after 24 hrs by MTS assay; assay type: functional, cell-based; details: A549, 24 h; summary of the method: as §1
[4] = tested on: MCF7; assay: Cytotoxicity against human MCF7 cells assessed as reduction in cell viability after 24 hrs by MTS assay; assay type: functional, cell-based; details: MCF7, 24 h; summary of the method: as §1
[5] = target: T1, Tyrosine-protein phosphatase non-receptor type 1 (Homo sapiens) (UniProt P18031); assay: Inhibition of recombinant human PTP1B assessed as hydrolysis of p-nitrophenyl phosphate at 25 uM after 30 mins relative to control
T1 sequence (whole entry): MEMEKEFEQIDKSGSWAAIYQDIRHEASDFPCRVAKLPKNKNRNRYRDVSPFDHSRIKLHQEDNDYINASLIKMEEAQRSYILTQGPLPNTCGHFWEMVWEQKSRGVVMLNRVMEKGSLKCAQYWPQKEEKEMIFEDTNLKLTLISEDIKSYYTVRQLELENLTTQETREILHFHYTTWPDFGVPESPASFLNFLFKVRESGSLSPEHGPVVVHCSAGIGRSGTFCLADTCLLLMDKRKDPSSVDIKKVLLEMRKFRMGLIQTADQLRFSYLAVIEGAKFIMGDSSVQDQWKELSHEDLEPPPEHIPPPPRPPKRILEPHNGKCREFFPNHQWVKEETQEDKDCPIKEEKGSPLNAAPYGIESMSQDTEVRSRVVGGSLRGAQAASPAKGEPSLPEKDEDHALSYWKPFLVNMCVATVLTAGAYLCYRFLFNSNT

[6] = target: T2, Nuclear factor erythroid 2-related factor 2 (Homo sapiens) (UniProt Q16236); assay: Activation of NRF2 transcription in human HepG2C8 cells at 10 uM after 6 hrs by luciferase reporter gene assay relative to control; assay type: cell-based
T2 sequence (whole entry): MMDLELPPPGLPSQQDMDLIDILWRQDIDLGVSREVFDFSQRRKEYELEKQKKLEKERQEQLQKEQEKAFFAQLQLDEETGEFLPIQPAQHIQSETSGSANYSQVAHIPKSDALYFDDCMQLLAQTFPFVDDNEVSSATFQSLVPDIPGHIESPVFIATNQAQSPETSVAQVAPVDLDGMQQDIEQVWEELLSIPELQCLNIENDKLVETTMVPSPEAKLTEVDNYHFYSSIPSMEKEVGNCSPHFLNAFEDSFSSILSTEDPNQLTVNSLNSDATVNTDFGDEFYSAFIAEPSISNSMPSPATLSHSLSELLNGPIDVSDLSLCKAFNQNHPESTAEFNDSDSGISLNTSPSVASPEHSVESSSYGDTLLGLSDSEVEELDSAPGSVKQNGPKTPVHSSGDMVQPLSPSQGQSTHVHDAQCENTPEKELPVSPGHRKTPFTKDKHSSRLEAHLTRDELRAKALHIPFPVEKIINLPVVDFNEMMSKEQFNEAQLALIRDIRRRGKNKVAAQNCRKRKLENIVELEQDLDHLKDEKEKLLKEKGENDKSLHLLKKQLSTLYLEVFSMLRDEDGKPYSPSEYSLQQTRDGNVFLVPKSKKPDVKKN
Summary of the method: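 Luciferase reporter in HepG2C8 cells, which are HepG2 stably transfected with an Nrf2 luciferase reporter and grown in MEM. Screened at 10 μM, with dose-response over 2.5−40 μM. Activity expressed as fold of control. tBHQ positive control.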

[7] = target: T3, Tyrosinase (Homo sapiens) (UniProt P14679); assay: Inhibition of tyrosinase (unknown origin) using L-tyrosine as substrate assessed as oxidation of L-tyrosine at 20 uM after 15 mins
T3 sequence (whole entry): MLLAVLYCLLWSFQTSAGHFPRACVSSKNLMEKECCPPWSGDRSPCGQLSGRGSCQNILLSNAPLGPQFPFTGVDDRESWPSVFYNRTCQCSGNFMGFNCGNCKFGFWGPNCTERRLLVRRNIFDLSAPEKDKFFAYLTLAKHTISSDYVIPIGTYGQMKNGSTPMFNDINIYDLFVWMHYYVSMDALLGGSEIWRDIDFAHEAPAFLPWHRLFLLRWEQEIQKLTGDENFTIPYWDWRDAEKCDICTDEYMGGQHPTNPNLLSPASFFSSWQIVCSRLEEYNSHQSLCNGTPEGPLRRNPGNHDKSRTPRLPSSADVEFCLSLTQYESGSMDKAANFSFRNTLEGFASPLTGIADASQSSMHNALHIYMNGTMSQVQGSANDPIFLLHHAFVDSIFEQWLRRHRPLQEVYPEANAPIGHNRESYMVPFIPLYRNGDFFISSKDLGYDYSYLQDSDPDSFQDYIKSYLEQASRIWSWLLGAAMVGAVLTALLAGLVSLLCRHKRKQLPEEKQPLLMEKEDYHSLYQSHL
Summary of the method: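 Tyrosinase at 333 U/mL (stock) in 45 mM sodium phosphate, pH 6.6, with 2 mM L-tyrosine (stock). Incubated 37 °C for 15 min; oxidation read at 492 nm. Screened at 20 μM; dose-response for IC50. Glyasperin C positive control.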

[8] = tested on: SW480; assay: Inhibition of NFkappaB transcription in human SW480 cells at 10 uM by luciferase reporter gene assay; assay type: cell-based
Summary of the method: (§2)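 SW480 cells (RPMI1640) stably transfected with an NF-κB luciferase reporter. […] MG132 positive control.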

[9] = (§3) Inhibition of NFkappaB transcription in human SW480 cells at by luciferase reporter gene assay; assay type: cell-based; summary of the method: as §2
[10] = tested on: SW480; assay: as §3; assay type: cell-based; summary of the method: as §2
[11] = tested on: Influenza A virus; assay: Antiviral activity against Influenza A virus A/WSN/33(H1N1) infected in MDCK cells at 100 uM preincubated with virus for 15 mins followed by cells addition measured at 36 hrs post infection; assay type: functional, A/WSN/1933(H1N1)
Summary of the method: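 MDCK canine kidney cells grown in DMEM and infected with influenza A/WSN/33 (H1N1). Compounds screened at 100 μM. Oseltamivir phosphate served as the positive control.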

[12] = tested on: Influenza A virus; assay: Antiviral activity against Influenza A virus A/WSN/33(H1N1) infected in dog MDCK cells preincubated with virus for 15 mins followed by cells addition measured at 36 hrs post infection; assay type: functional, organism-based; details: A/WSN/1933(H1N1)

COc1c(-c2ccc(O)cc2)oc2cc(O)c(CC=C(C)C)c(O)c2c1=O
IC50 [1]: 10.8 µM | IC50 [2]: 16.1 µM | IC50 [3]: 23.1 µM | IC50 [4]: 7.3 µM | inhibition [5]: 52%

COc1cc2c(c3oc(-c4ccc(O)cc4O)cc13)C(C)(C)C(C)O2 (stereo unspecified)
inhibition [5]: > 90%

COc1c(CC=C(C)C)c(O)cc2oc(=O)c(-c3ccc(O)cc3O)cc12
fold change (FC) [6]: 1.72

CC(C)=CCc1cc(-c2oc3cc(O)cc(O)c3c(=O)c2O)cc(O)c1O
inhibition [5]: Active

COc1cc2c(c3oc(=O)c(-c4ccc(O)cc4O)cc13)C(C)(C)C(CO)O2 (stereo unspecified)
fold change (FC) [6]: 0.88

COc1cc(/C=C/C(=O)c2ccc(O)cc2O)ccc1O
inhibition [7]: Active

COc1cc(O)cc2c1[C@@H]1Oc3c(ccc4c3C=CC(C)(C)O4)[C@@H]1CO2
inhibition [8]: > 30% | IC50 [9]: 25.8 µM | inhibition [10]: Dose-dependent effect

CC(C)=CCc1c(O)cc2occ(-c3ccc(O)c(O)c3)c(=O)c2c1O
IC50 [1]: 6 µM | IC50 [2]: 12 µM | IC50 [3]: 20.3 µM | IC50 [4]: 7 µM

C=CC(C)(C)c1c(O)cc(OC)c2cc(-c3ccc(O)cc3O)c(=O)oc12
fold change (FC) [6]: 0.88

COc1cc2c(c(OC)c1CC=C(C)C)C=C(c1ccc(O)cc1O)CO2
inhibition [7]: inactive

O=C(/C=C/c1ccc(O)cc1)c1ccc(O)cc1O
fold change (FC) [6]: 5.88 | inhibition [7]: Active

C[C@H]1O[C@H](O[C@H]2CC(C)(C)C[C@@H]3C4=CC(=O)[C@H]5[C@]6(C)CC[C@@H](O[C@@H]7O[C@H](C(=O)O)[C@@H](O)[C@H](O)[C@H]7O[C@@H]7O[C@H](C(=O)O)[C@@H](O)[C@H](O)[C@H]7O)C(C)(C)[C@H]6CC[C@]5(C)[C@@]4(C)CC[C@]23C)[C@@H](O)[C@@H](O)[C@@H]1O
Activity [11]: 47% | IC50 [12]: 39.6 µM | fold change (FC) [6]: 1.53

CC1(C)[C@@H](O)CC[C@]2(C)[C@H]3C(=O)C=C4[C@H]5C[C@@](C)(C(=O)O)CC[C@]5(C)CC[C@@]4(C)[C@]3(C)CC[C@@H]12
Activity [11]: 58% | inhibition [5]: 81%

COc1ccc2c(c1)OC1C2COC2=CC(=O)CCC21O (stereo unspecified)
inhibition [8]: > 30% | IC50 [9]: 16.9 µM | inhibition [10]: Dose-dependent effect | inhibition [5]: inactive

COc1cc2c(c3oc(=O)c(-c4ccc(O)cc4O)cc13)C(C)(C)C(C)O2 (stereo unspecified)
fold change (FC) [6]: 0.88

CCc1c2c(nc3ccc(OC(=O)N4CCC(N5CCCCC5)CC4)cc13)-c1cc3c(c(=O)n1C2)COC(=O)[C@]3(O)CC [IRINOTECAN]
IC50 [1]: 0.9 µM | IC50 [2]: 1.4 µM | IC50 [3]: 0.8 µM | IC50 [4]: 0.5 µM

O=C1C[C@@H](c2ccc(O)cc2)Oc2cc(O)ccc21
inhibition [5]: inactive
